Laboratory results as given in ChEMBL document CHEMBL4049426, “Identification of the Clinical Candidate (R)-(1-(4-Fluorophenyl)-6-((1-methyl-1H-pyrazol-4-yl)sulfonyl)-4,4a,5,6,7,8-hexahydro-1H-pyrazolo[3,4-g]isoquinolin-4a-yl)(4-(trifluoromethyl)pyridin-2-yl)methanone (CORT125134): A Selective Glucocorticoid Receptor (GR) Antagonist” (J Med Chem, 2017).

Key:
[1] = Cmax in monkey plasma at 20 mg/kg, po measured up to 24 hrs by LC/MS analysis; assay type: ADME, organism-based, Macaca mulatta; parameters: dose 20 mg/kg, route oral; settings: rhesus monkey
In short: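 Monkey i.v./p.o. study: oral 20mg/kg in 10% DMSO, 0.1% Tween 80, 0.5% hydroxypropylmethylcellulose in water; i.v. dose 1mg/kg.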

[2] = molecular target: T1, Cytochrome P450 1A2 (Homo sapiens, UniProt P05177); assay: Inhibition of CYP1A2 (unknown origin); assay type: ADME
T1 sequence (P05177 whole entry): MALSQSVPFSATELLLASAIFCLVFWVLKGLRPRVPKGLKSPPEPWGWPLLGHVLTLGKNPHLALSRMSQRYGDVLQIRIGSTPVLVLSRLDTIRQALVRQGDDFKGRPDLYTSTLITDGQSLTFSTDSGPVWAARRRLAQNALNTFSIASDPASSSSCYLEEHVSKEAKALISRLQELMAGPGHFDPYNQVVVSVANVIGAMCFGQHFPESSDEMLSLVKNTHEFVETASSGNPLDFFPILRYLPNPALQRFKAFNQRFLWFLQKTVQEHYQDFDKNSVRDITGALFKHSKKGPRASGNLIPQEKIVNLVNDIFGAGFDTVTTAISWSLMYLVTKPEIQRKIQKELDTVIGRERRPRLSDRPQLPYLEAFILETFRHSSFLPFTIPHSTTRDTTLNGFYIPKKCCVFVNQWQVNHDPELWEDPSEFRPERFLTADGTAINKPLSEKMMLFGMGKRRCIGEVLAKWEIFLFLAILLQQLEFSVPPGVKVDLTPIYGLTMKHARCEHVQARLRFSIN

[3] = (§1) Antagonist activity at monkey glucocorticoid receptor in primary hepatocytes assessed as dexamethasone-induced tyrosine amino transferase activity preincubated for 30 mins followed by dexamethasone addition measured after 20 hrs; assay type: cell-based, Macaca mulatta
[4] = organism: Macaca mulatta; assay: as §1; assay type: cell-based

In the case of `Cn1cc(S(=O)(=O)N2CCC3=Cc4c(cnn4-c4ccc(F)cc4)C[C@]3(C(=O)c3cc(C(F)(F)F)ccn3)C2)cn1` [RELACORILANT], the Cmax [1] is reported as 1140 ng/mL, the IC50 [2] is reported as over 10000 nM and the Ki [3] is reported as 210 nM. The Imax [4] was 99%.
